The values below come from ChEMBL document CHEMBL3286131, “Design, synthesis and systematic evaluation of cytotoxic 3-heteroarylisoquinolinamines as topoisomerases inhibitors” (Eur J Med Chem, 2014).

As a reminder, the IC50 is the concentration that gives 50% inhibition. Read a low IC50 as greater potency in that assay.

The structures appear in SMILES notation.

Assay [1] in a line: Cytotoxicity against human MCF10A cells after 2 days. Type of assay: cell-based, MCF-10A. Summed up:
(§1)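 Cells seeded at 2-4 × 10^4 per well in medium with 10% FBS and incubated overnight at 37 °C, 5% CO2. Graded compound concentrations added on day 2. CCK-8 reagent added on day 4 for a further 4 h, absorbance read at 450 nm. IC50 from a four-parameter logistic fit; mean ± S.D. of three experiments run in triplicate.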

The test system of the next assay is T47D. The assay can be described thus: Cytotoxicity against human T47D cells after 2 days. Type of assay: functional, cell-based. Summed up: as §1
The subject of another assay is DU-145. The assay can be described thus: Cytotoxicity against human DU145 cells after 2 days. Type of assay: functional, cell-based. Summed up: as §1
Assay [2] can be described thus: Cytotoxicity against human HCT15 cells after 2 days. Type of assay: functional, cell-based, HCT-15. Summed up:
as §1

The subject of assay [3] is HeLa. Kind of assay: Cell cycle arrest in human HeLa cells assessed as accumulation at G0/G1 phase phase at 5 uM after 24 hrs using ethidium bromide staining by flow cytometry analysis relative to control. The note with it: in the assay text read “propidium iodide staining” for “ethidium bromide staining”. It is filed as functional. An outline of the steps: (§2)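 HeLa cells exposed to graded compound concentrations for 24 h, harvested by centrifugation, PBS-washed twice, fixed overnight on ice in 70% ethanol. Stained with 10 μg/mL propidium iodide plus 0.5 mg/mL RNase and 0.1% Triton X-100 in PBS, 30 min at 37 °C in the dark. Flow cytometry gates: sub-G0/G1, G0/G1, S, G2/M.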
In general terms: In flow cytometry, cells or beads pass a laser one at a time.

Assay [4] has as its system HeLa. The assay can be described thus: Cell cycle arrest in human HeLa cells assessed as accumulation at S phase phase at 5 uM after 24 hrs using ethidium bromide staining by flow cytometry analysis relative to control. Type of assay: functional. The note with it: in the assay text read “propidium iodide staining” for “ethidium bromide staining”. Summed up:
as §2

For assay [5], the system named is HeLa. Kind of assay: Cell cycle arrest in human HeLa cells assessed as accumulation at G2/M phase phase at 5 uM after 24 hrs using ethidium bromide staining by flow cytometry analysis relative to control. Type of assay: functional. The note with it: in the assay text read “propidium iodide staining” for “ethidium bromide staining”. An outline of the steps:
as §2

Assay [6] concerns HeLa. Kind of assay: Cell cycle arrest in human HeLa cells assessed as accumulation at sub-G0/G1 phase at 10 uM after 24 hrs using ethidium bromide staining by flow cytometry analysis relative to control. It is filed as functional. Conditions: in the assay text read “propidium iodide staining” for “ethidium bromide staining”. Summed up: as §2
Assay [7] has as its system HeLa. The assay can be described thus: Cell cycle arrest in human HeLa cells assessed as accumulation at G0/G1 phase phase at 10 uM after 24 hrs using ethidium bromide staining by flow cytometry analysis relative to control. Conditions: in the assay text read “propidium iodide staining” for “ethidium bromide staining”. It is filed as functional. An outline of the steps:
as §2

The test system of assay [8] is HeLa. The assay can be described thus: Cell cycle arrest in human HeLa cells assessed as accumulation at S phase phase at 10 uM after 24 hrs using ethidium bromide staining by flow cytometry analysis relative to control. It is filed as functional. Conditions: in the assay text read “propidium iodide staining” for “ethidium bromide staining”. Summed up:
as §2

The subject of assay [9] is HeLa. The assay can be described thus: Cell cycle arrest in human HeLa cells assessed as accumulation at G2/M phase phase at 10 uM after 24 hrs using ethidium bromide staining by flow cytometry analysis relative to control. It is filed as functional. The note with it: in the assay text read “propidium iodide staining” for “ethidium bromide staining”. An outline of the steps: as §2

The subject of assay [10] is HeLa. The assay can be described thus: Cell cycle arrest in human HeLa cells assessed as accumulation at sub-G0/G1 phase at 25 uM after 24 hrs using […] by flow cytometry analysis relative to control. It is filed as functional. An outline of the steps: as §2
In assay [11] the test system is HeLa. The assay can be described thus: Cell cycle arrest in human HeLa cells assessed as accumulation at G0/G1 phase phase at 25 uM after 24 hrs using […] by flow cytometry analysis relative to control. Type of assay: functional. Summed up: as §2
For assay [12], the system named is HeLa. The assay can be described thus: Cell cycle arrest in human HeLa cells assessed as accumulation at S phase phase at 25 uM after 24 hrs using […] by flow cytometry analysis relative to control. It is filed as functional. Summed up:
as §2

The test system of assay [13] is HeLa. The assay can be described thus: Cell cycle arrest in human HeLa cells assessed as accumulation at G2/M phase phase at 25 uM after 24 hrs using […] by flow cytometry analysis relative to control. Type of assay: functional. Summed up:
as §2

The test system of assay [14] is HeLa. Kind of assay: Cell cycle arrest in human HeLa cells assessed as accumulation at sub-G0/G1 phase at 50 uM after 24 hrs using […] by flow cytometry analysis relative to control. It is filed as functional. Summed up: as §2
The subject of assay [15] is HeLa. Kind of assay: Cell cycle arrest in human HeLa cells assessed as accumulation at G0/G1 phase phase at 50 uM after 24 hrs using […] by flow cytometry analysis relative to control. Type of assay: functional. An outline of the steps: as §2
Assay [16] concerns HeLa. Kind of assay: Cell cycle arrest in human HeLa cells assessed as accumulation at S phase phase at 50 uM after 24 hrs using […] by flow cytometry analysis relative to control. Type of assay: functional. An outline of the steps:
as §2

For assay [17], the system named is HeLa. The assay can be described thus: Cell cycle arrest in human HeLa cells assessed as accumulation at G2/M phase phase at 50 uM after 24 hrs using […] by flow cytometry analysis relative to control. Type of assay: functional. Summed up:
as §2

Turning to `Cc1ccc2c(N3CCNCC3)nc(-c3cccs3)cc2c1`, the IC50 in [1] (Homo sapiens, MCF-10A, 48 h) is 7.25 µM; in the assay on T47D (t47d), 8.74 µM; in the assay on DU-145 (Homo sapiens, DU-145, 48 h) it was 8.31 µM; in assay [2] (hct-15) it was 1.31 µM. Further, the Activity in the assay with HeLa [3] came out at 62.69%; with HeLa [4] it was 11.25%; in the assay with HeLa [5], 11.58%; with HeLa [6], 92.31%; in the assay with HeLa [7], 3.24%; with HeLa [8], 0.64%. In addition, the Activity worked out at 0.23% in the assay on HeLa [9]; 96% with HeLa [10]; 1.89% in the assay with HeLa [11]; 0.5% with HeLa [12]; 0.22% in the assay on HeLa [13]; 97.06% with HeLa [14]. Moreover, the Activity with HeLa [15] came to 1.4%; in the assay on HeLa [16], 0.35%; in the assay with HeLa [17], 0.04%.
Turning to `Nc1nc(-c2cccs2)cc2ccccc12`, the half-maximal inhibitory concentration (IC50) in assay [1] (Homo sapiens, MCF-10A, 48 h) is more than 50 µM; in the assay with T47D (t47d), 7.93 µM; in the assay on DU-145 (Homo sapiens, DU-145, 48 h), more than 50 µM; in assay [2] (hct-15), 1.2 µM. In addition, the Activity in the assay with HeLa [3] stood at 44.93%; with HeLa [4], 9.04%; with HeLa [5] it was 28.48%; in the assay with HeLa [6] it was 17.43%; in the assay with HeLa [7] it was 21.33%; with HeLa [8], 8.2%. The Activity is 41.79% in the assay on HeLa [9]; 18.03% in the assay with HeLa [10]; 11.6% with HeLa [11]; 11.29% with HeLa [12]; 47.68% with HeLa [13]; 13.66% in the assay on HeLa [14]. The Activity in the assay on HeLa [15] was determined as 5.04%; with HeLa [16], 9.56%; with HeLa [17] it was 59.85%.
For `Cc1ccc2c(N3CCNCC3)nc(-c3cccs3)cc2c1.Cl`, the IC50 turned out to be 8.18 µM in assay [1] (mcf-10a); 7.57 µM in the assay with T47D (Homo sapiens, T47D, 48 h); 11.7 µM in the assay on DU-145 (du-145); 0.94 µM in [2] (Homo sapiens, HCT-15, 48 h). Further, the Activity in the assay on HeLa [3] amounted to 59.04%; in the assay on HeLa [4], 13.49%; with HeLa [5], 12.75%; in the assay on HeLa [6] it was 86.88%; with HeLa [7], 6.13%; in the assay on HeLa [8], 1.6%. Besides, the Activity in the assay with HeLa [9] amounted to 0.58%; with HeLa [10] it was 96.03%; in the assay with HeLa [11], 1.64%; with HeLa [12] it was 0.67%; with HeLa [13], 0.27%; in the assay on HeLa [14], 98.87%. Moreover, the figures for the Activity with HeLa [15], with HeLa [16] and in the assay with HeLa [17] were 0.57%, 0.17% and 0%, respectively.
In the case of `Cl.Nc1nc(-c2cccs2)cc2ccccc12`, the concentration for half-maximal inhibition (IC50) in the assay on T47D (t47d) turned out to be 17.5 µM; in assay [2] (hct-15), 24.4 µM. Further, the Activity amounted to 63.67% in the assay with HeLa [3]; 7.76% in the assay with HeLa [4]; 16.08% in the assay with HeLa [5]; 6.6% in the assay with HeLa [6]; 64.43% with HeLa [7]; 9.55% in the assay with HeLa [8]. In addition, the Activity is on record as 13.67% with HeLa [9]; 5.22% in the assay with HeLa [10]; 56.01% in the assay with HeLa [11]; 13.82% with HeLa [12]; 11.42% in the assay with HeLa [13]; 6.54% in the assay on HeLa [14]. Moreover, the Activity with HeLa [15] turned out to be 52.6%; with HeLa [16], 10.09%; with HeLa [17] it was 22.37%.
